Measured values as given in ChEMBL document CHEMBL1135427, “Osteoadsorptive bisphosphonate derivatives of fluoroquinolone antibacterials” (2002).
Converted amounts (≈) assume the structure as drawn.

Experiments:
[1] = system: Pseudomonas aeruginosa; assay: Antibacterial activity determined as minimal inhibitory concentration (MIC) against Pseudomonas aeruginosa ATCC 27853; format: functional
How it was run: (§1)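 Agar dilution. Compounds were dissolved in 0.2% NaHCO3, or in DMSO if insoluble, and mixed into molten agar at 50 °C. After the agar set, bacterial suspension was streaked onto the surface. MIC was read after 48 h of incubation at 37 °C.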

[2] = Antibacterial activity determined as minimal inhibitory concentration (MIC) against […] OKI 60002; format: functional; how it was run: as §1
[3] = system: Enterococcus faecalis; assay: Antibacterial activity determined as minimal inhibitory concentration (MIC) against Streptococcus faecalis OKI 80171; format: functional; how it was run: as §1
[4] = system: Escherichia coli; assay: Antibacterial activity determined as minimal inhibitory concentration (MIC) against Escherichia coli OKI 35034; format: functional; how it was run: as §1
[5] = system: Aggregatibacter actinomycetemcomitans; assay: Antibacterial activity determined as minimal inhibitory concentration (MIC) against Actinobacillus actinomycetecommitans ATCC 29527; format: functional; how it was run: as §1
[6] = system: Staphylococcus aureus; assay: Antibacterial activity determined as minimal inhibitory concentration (MIC) against Methicillin resistant Staphylococcus aureus; format: functional
[7] = system: Staphylococcus epidermidis; assay: Antibacterial activity determined as minimal inhibitory concentration (MIC) against Staphylococcus epidermidis ATCC 110001; format: functional; how it was run: as §1
[8] = system: Staphylococcus aureus; assay: Antibacterial activity determined as minimal inhibitory concentration (MIC) against Staphylococcus aureus ATCC 25923; format: functional; how it was run: as §1
[9] = system: Helicobacter pylori; assay: Antibacterial activity determined as minimal inhibitory concentration (MIC) against Helicobacter pylori HIH 27606; format: functional; how it was run: as §1
[10] = system: Staphylococcus aureus; assay: Antibacterial activity determined as minimal inhibitory concentration (MIC) against Staphylococcus aureus ATCC 12598; format: functional; how it was run: as §1
[11] = system: Helicobacter pylori; assay: Antibacterial activity determined as minimal inhibitory concentration (MIC) against Helicobacter pylori HIH 27604; format: functional; how it was run: as §1
[12] = system: Salmonella typhi; assay: Antibacterial activity determined as minimal inhibitory concentration (MIC) against Salmonella typhi OKI 10084; format: functional, Salmonella enterica subsp. enterica serovar Typhi; conditions: Salmonella enterica
How it was run: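 Agar dilution against a laboratory strain. Compounds were dissolved in 0.2% NaHCO3, or in DMSO if insoluble, and mixed into molten agar at 50 °C. Bacterial suspension was streaked onto the solidified agar. Plates were incubated 48 h at 37 °C. MIC was taken as the lowest concentration inhibiting bacterial growth.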

[13] = system: Staphylococcus aureus; assay: Antibacterial activity determined as minimal inhibitory concentration (MIC90) against Methicillin sensitive Staphylococcus aureus; format: functional
How it was run: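 Broth microdilution on clinical isolates. Compounds were serially diluted from 256 to 0.5 μg/mL. Log-phase bacteria were added (A540 = 0.15 × 10^7 cfu/mL) and incubated 18 h at 37 °C, then growth was inspected macroscopically. MIC was the lowest concentration inhibiting growth. MIC90 was calculated across multiple isolates from median MIC ±1 SD using the z statistic.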

[14] = system: Aggregatibacter actinomycetemcomitans; assay: Antibacterial activity determined as minimal inhibitory concentration (MIC) against Actinobacillus actinomycetecommitans ATCC 29527; value ranges from 1-2; format: functional; how it was run: as §1
[15] = system: Staphylococcus aureus; assay: Antibacterial activity determined as minimal inhibitory concentration (MIC) against Staphylococcus aureus ATCC 25923; value ranges from 8-16; format: functional; how it was run: as §1
[16] = system: Staphylococcus aureus; assay: Antibacterial activity determined as minimal inhibitory concentration (MIC) against Staphylococcus aureus ATCC 12598; value ranges from 8-16; format: functional; how it was run: as §1

Compound	MIC [1]	MIC [2]	MIC [3]	MIC [4]	MIC [5]	MIC [6]	MIC [7]	MIC [8]	MIC [9]	MIC [10]	MIC [11]	MIC [12]	MIC90 [13]	MIC [14]	MIC [15]	MIC [16]
O=C(O)c1cn(C2CC2)c2cc(N3CCNCC3)c(F)cc2c1=O [CIPROFLOXACIN]	3.12 µg/mL (≈ 9.42 µM)	< 0.39 µg/mL	3.12 µg/mL (≈ 9.42 µM)	< 0.39 µg/mL	0.25 µg/mL (≈ 0.754 µM)	> 8 µg/mL	0.78 µg/mL (≈ 2.35 µM)	1.56 µg/mL (≈ 4.71 µM)	< 0.39 µg/mL	2 µg/mL (≈ 6.04 µM)	0.78 µg/mL (≈ 2.35 µM)	< 0.39 µg/mL	1.65 µg/mL (≈ 4.98 µM)	–	–	–
CCOP(=O)(OCC)C(CN1CCN(c2cc3c(cc2F)c(=O)c(C(=O)O)cn3C2CC2)CC1)P(=O)(OCC)OCC	3.12 µg/mL (≈ 4.94 µM)	< 0.39 µg/mL	3.12 µg/mL (≈ 4.94 µM)	< 0.39 µg/mL	< 0.25 µg/mL	> 8 µg/mL	0.78 µg/mL (≈ 1.24 µM)	3.12 µg/mL (≈ 4.94 µM)	< 0.39 µg/mL	1 µg/mL (≈ 1.58 µM)	0.78 µg/mL (≈ 1.24 µM)	< 0.39 µg/mL	3.91 µg/mL (≈ 6.19 µM)	–	–	–
O=C(O)c1cn(C2CC2)c2cc(N3CCN(C(P(=O)(O)O)P(=O)(O)O)CC3)c(F)cc2c1=O	25 µg/mL (≈ 49.5 µM)	6.25 µg/mL (≈ 12.4 µM)	100 µg/mL (≈ 198 µM)	< 0.39 µg/mL	–	–	25 µg/mL (≈ 49.5 µM)	50 µg/mL (≈ 98.9 µM)	12.5 µg/mL (≈ 24.7 µM)	–	12.5 µg/mL (≈ 24.7 µM)	0.78 µg/mL (≈ 1.54 µM)	–	–	–	–
O=C(O)c1cn(C2CC2)c2cc(N3CCN(CC(P(=O)(O)O)P(=O)(O)O)CC3)c(F)cc2c1=O	25 µg/mL (≈ 48.1 µM)	< 0.39 µg/mL	50 µg/mL (≈ 96.3 µM)	0.78 µg/mL (≈ 1.5 µM)	–	> 8 µg/mL	25 µg/mL (≈ 48.1 µM)	–	0.78 µg/mL (≈ 1.5 µM)	–	3.12 µg/mL (≈ 6.01 µM)	0.78 µg/mL (≈ 1.5 µM)	51.3 µg/mL (≈ 98.8 µM)	2 µg/mL (≈ 3.85 µM)	16 µg/mL (≈ 30.8 µM)	16 µg/mL (≈ 30.8 µM)
CCOP(=O)(OCC)C(N1CCN(c2cc3c(cc2F)c(=O)c(C(=O)O)cn3C2CC2)CC1)P(=O)(OCC)OCC	> 100 µg/mL	25 µg/mL (≈ 40.5 µM)	50 µg/mL (≈ 81 µM)	0.78 µg/mL (≈ 1.26 µM)	–	–	6.25 µg/mL (≈ 10.1 µM)	12.5 µg/mL (≈ 20.2 µM)	25 µg/mL (≈ 40.5 µM)	–	25 µg/mL (≈ 40.5 µM)	0.78 µg/mL (≈ 1.26 µM)	–	–	–	–
